Results published in ChEMBL document CHEMBL4130355, “Development of a series of novel 4-anlinoquinazoline derivatives possessing quinazoline skeleton: Design, synthesis, EGFR kinase inhibitory efficacy, and evaluation of anticancer activities in vitro” (Eur J Med Chem, 2017).
Activity calls are given as the source filed them. No cut-off for these calls is given here.

Tests used:
A549 [1] = test: Antiproliferative activity against human A549 cells at 0.1 uM after 24 hrs by MTT assay relative to control; assay type: functional
How it was run: (§1)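 MTT assay in triplicate wells. Cells (2 × 10^3/well) were attached 24 h, then treated at 0.1, 1, 10, 50 or 100 µM for 24, 48 or 72 h. MTT added for 4 h, SDS solubilisation, absorbance at 570/650 nm. Inhibition = 1 − (OD treated − blank)/(OD control − blank). Reported as mean ± SD of three independent experiments.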

DU-145 = test: Antiproliferative activity against human DU145 cells after 72 hrs by MTT assay; assay type: functional, cell-based; conditions: DU-145, 72 h
HepG2 [2] = test: Antiproliferative activity against human HepG2 cells at 50 uM after 24 hrs by MTT assay realtive to control; assay type: functional; how it was run: as §1
A549 [3] = test: Antiproliferative activity against human A549 cells at 1 uM after 48 hrs by MTT assay relative to control; assay type: functional; how it was run: as §1
A549 [4] = test: Antiproliferative activity against human A549 cells at 50 uM after 48 hrs by MTT assay relative to control; assay type: functional; how it was run: as §1
A549 [5] = test: Antiproliferative activity against human A549 cells at 100 uM after 48 hrs by MTT assay relative to control; assay type: functional; how it was run: as §1
A549 [6] = test: Antiproliferative activity against human A549 cells at 50 uM after 72 hrs by MTT assay relative to control; assay type: functional; how it was run: as §1
HepG2 [7] = test: Antiproliferative activity against human HepG2 cells after 48 hrs by MTT assay; assay type: functional, cell-based; conditions: HepG2, 48 h
How it was run: (§2)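 MTT read-out. Cells seeded at 2 × 10^3/well, attached 24 h at 37 °C in 5% CO2, then exposed to 0.1–100 µM for 24, 48 or 72 h. MTT for 4 h, formazan dissolved in 10% SDS/NH4Cl for 10 h, absorbance at 570 nm corrected at 650 nm. % inhibition computed against untreated and blank wells. IC50 is the mean of at least three independent experiments.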

A549 [8] = test: Antiproliferative activity against human A549 cells after 24 hrs by MTT assay; assay type: functional, cell-based; conditions: A549, 24 h; how it was run: as §2
A549 [9] = test: Antiproliferative activity against human A549 cells after 48 hrs by MTT assay; assay type: functional, cell-based; conditions: A549, 48 h; how it was run: as §2
[10] = Antiproliferative activity against human CCC-HPF1 cells after 72 hrs by MTT assay; assay type: ADME, cell-based; conditions: CCC-HPF-1, 72 h
[11] = target: T1, Epidermal growth factor receptor (Homo sapiens, UniProt P00533); assay type: cell-based, HEK293
HepG2 [12] = test: Cytotoxicity against human HepG2 cells at 20 uM after 48 hrs by LDH release assay (reference value: 100%); assay type: functional
How it was run: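 LDH release. HepG2 cells at 1.0 × 10^5/well were incubated 24 h at 37 °C, then treated at 2.5–40 µM for 48 h. Cells lysed with 2% lysate for 1 h gave the full-release (100%) reference; medium-only cells were the low control. LDH in the supernatant was measured per kit. Triplicates, three independent repeats.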

HepG2 [13] = test: Cell cycle arrest in human HepG2 assessed as accumulation at G0/G1 phase at 10 uM after 48 hrs by propidium iodide-staining based flow cytometry (reference value: 69.40%); assay type: functional
How it was run: (§3)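 HepG2 cells at 5.0 × 10^5/well were grown 24 h, then treated at 0, 2.5, 5.0 or 10.0 µM for 48 h alongside medium-only wells. Cells fixed in 70% ice-cold ethanol for ≥24 h, treated with RNase A at 37 °C for 30 min, then stained with propidium iodide for 30 min at 4 °C in the dark. DNA content read by flow cytometry. Average of at least three experiments.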

HepG2 [14] = test: Cell cycle arrest in human HepG2 assessed as accumulation at G2/M phase at 5 uM after 48 hrs by propidium iodide-staining based flow cytometry (reference value: 9.13%); assay type: functional; how it was run: as §3
HepG2 [15] = test: Induction of apoptosis in human HepG2 cells assessed as late apoptotic cells at 10 uM after 48 hrs by Annexin V-FITC/propidium iodide double staining-based flow cytometry (reference value: 4.3%); assay type: functional
HepG2 [16] = test: Induction of apoptosis in human HepG2 cells assessed as chromatin condensation at 2.5 to 20 uM after 48 hrs by Hoechst 33342/propidium iodide double staining based laser scanning confocal microscopy; assay type: functional, cell-based
How it was run: (§4)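 HepG2 plated at 5.0 × 10^4 cells/well in DMEM with 10% FBS, 24 h at 37 °C, then treated 48 h (2.5–20 µM). After two ice-cold PBS washes, cells were stained with Hoechst 33342/PI mixed 1:1 for 30 min at 37 °C in the dark, washed three times, and imaged by laser scanning confocal microscopy at 200×.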

HepG2 [17] = test: Induction of apoptosis in human HepG2 cells assessed as nuclear fragmentation at 2.5 to 20 uM after 48 hrs by Hoechst 33342/propidium iodide double staining based laser scanning confocal microscopy; assay type: functional, cell-based; how it was run: as §4
HepG2 [18] = test: Induction of apoptosis in human HepG2 cells assessed as budded nuclei formation at 2.5 to 20 uM after 48 hrs by Hoechst 33342/propidium iodide double staining based laser scanning confocal microscopy; assay type: functional, cell-based; how it was run: as §4
HepG2 [19] = test: Induction of mitochondrial membrane potential loss in human HepG2 cells assessed as mitochondrial membrane potential levels at 5 uM after 48 hrs by rhodamine-123 dye based FACS analysis (reference value: 90.4%); assay type: functional
HepG2 [20] = test: Induction of mitochondrial membrane potential loss in human HepG2 cells assessed as mitochondrial membrane potential levels at 10 uM after 48 hrs by rhodamine-123 dye based FACS analysis (reference value: 90.4%); assay type: functional
HepG2 [21] = test: Induction of apoptosis in human HepG2 cells assessed as intracellular free Ca2+ levels at 2.5 uM after 48 hrs by FL1 channel/FACS analysis (reference value: 14.2%); assay type: functional
How it was run: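 HepG2 seeded at 5.0 × 10^5 cells/mL, 24 h at 37 °C in 5% CO2, then treated 48 h (2.5–20 µM). Harvested cells were washed in ice-cold PBS and loaded with 4 µM Fluo-3/AM for 30 min. After trypsinizing, they were washed twice and resuspended in HEPES, and fluorescence was measured in the FL-1 channel by flow cytometry. Values are averages of at least three independent experiments.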

HepG2 [22] = test: Induction of apoptosis in human HepG2 cells assessed as caspase-3 activity at 5 uM after 48 hrs by colorimetric assay relative to control; assay type: functional
How it was run: (§5)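 After 48 h treatment, HepG2 were rinsed in ice-cold PBS and lysed 1–1.5 h on ice in buffer with 1% DTT. Lysate was spun at 10,000×g for 1 min at 4 °C; supernatant protein was measured by Bradford. Supernatant was mixed with 2× reaction buffer (1% DTT) plus caspase-3 chromogenic peptide substrate, held 4 h at 37 °C, and read at 405 nm.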

HepG2 [23] = test: Induction of apoptosis in human HepG2 cells assessed as caspase-3 activity at 10 uM after 48 hrs by colorimetric assay relative to control; assay type: functional; how it was run: as §5
[24] = target: T1, Epidermal growth factor receptor; conditions: HEK293, at 1 µM
[25] = target: T1, Epidermal growth factor receptor; conditions: HEK293, at 10 µM

T1 sequence (P00533 whole entry): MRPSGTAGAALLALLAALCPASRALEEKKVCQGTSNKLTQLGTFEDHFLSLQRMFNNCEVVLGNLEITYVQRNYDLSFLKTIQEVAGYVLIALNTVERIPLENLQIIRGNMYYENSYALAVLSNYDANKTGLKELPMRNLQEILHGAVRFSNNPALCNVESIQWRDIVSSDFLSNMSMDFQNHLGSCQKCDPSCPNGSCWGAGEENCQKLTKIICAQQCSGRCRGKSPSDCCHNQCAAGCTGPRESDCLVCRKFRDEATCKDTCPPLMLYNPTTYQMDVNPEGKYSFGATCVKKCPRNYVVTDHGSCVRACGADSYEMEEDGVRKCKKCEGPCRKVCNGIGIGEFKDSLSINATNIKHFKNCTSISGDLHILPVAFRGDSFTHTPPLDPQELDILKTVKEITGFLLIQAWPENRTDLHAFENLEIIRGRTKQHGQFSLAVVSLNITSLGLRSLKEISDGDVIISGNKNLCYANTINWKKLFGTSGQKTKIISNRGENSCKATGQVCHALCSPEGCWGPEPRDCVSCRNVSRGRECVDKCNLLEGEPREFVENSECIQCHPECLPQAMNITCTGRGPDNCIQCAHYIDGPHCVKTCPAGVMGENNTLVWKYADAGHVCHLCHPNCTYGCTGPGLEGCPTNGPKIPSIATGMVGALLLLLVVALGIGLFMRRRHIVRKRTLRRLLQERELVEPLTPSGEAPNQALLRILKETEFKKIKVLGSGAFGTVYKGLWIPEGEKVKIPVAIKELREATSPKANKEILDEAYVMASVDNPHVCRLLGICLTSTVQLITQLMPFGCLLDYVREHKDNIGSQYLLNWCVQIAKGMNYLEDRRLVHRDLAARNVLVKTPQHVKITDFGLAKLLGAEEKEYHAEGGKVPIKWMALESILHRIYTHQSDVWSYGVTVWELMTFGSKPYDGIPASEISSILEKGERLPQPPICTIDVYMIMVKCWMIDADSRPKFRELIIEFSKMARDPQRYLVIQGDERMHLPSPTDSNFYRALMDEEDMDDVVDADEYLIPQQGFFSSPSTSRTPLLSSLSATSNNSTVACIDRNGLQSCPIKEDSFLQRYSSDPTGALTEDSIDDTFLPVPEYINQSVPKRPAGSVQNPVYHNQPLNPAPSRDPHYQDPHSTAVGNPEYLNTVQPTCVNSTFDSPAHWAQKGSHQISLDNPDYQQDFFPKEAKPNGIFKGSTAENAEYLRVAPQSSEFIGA

- IC50 (DU-145): 6.79 µM
- IC50 (HepG2 [7]): 9.56 µM
- IC50 (A549 [8]): 15 µM
- IC50 (A549 [9]): 20.6 µM
- IC50 [11]: 0.00362 µM
- inhibition [24]: 94.3%
- inhibition [25]: 99.1%
Structure (SMILES): COc1cc2c(Nc3ccc(C#N)cc3)ncnc2cc1OCCCN1CCC(c2ccccc2)CC1
- Activity (A549 [1]): 0.8%
- Activity (HepG2 [2]): 99.1%
- Activity (A549 [3]): 2.9%
- Activity (A549 [4]): 75.5%
- Activity (A549 [5]): 91.4%
- Activity (A549 [6]): 86.6%
- IC50 [10]: 28 µM
- Activity (HepG2 [12]): 52.94%
- Activity (HepG2 [13]): 60.72%
- Activity (HepG2 [14]): 9.37%
- Activity (HepG2 [15]): 0.1%
- Activity (HepG2 [16]): Active
- Activity (HepG2 [17]): Active
- Activity (HepG2 [18]): Active
- Activity (HepG2 [19]): 87%
- Activity (HepG2 [20]): 84%
- Activity (HepG2 [21]): 41.7%
- Activity (HepG2 [22]): 145%
- Activity (HepG2 [23]): 198%
